Results on 17 molecules are retold here after ChEMBL document CHEMBL1146521, “Sesquiterpene lactones from Anthemis altissima and their anti-Helicobacter pylori activity” (2003).

Each structure is given as a SMILES string. ≈ marks a conversion by molar mass, not a printed value. Calls of active or inactive are those of the source. No cut-off for these calls is given here.

Experiment [1] has as its system Proteus mirabilis. As to the kind of experiment: Antimicrobial activity against Proteus mirabilis isolates after 36 hrs under aerobic condition by microdilution method. The format is functional. In outline:
(§1)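 Bacteria grown overnight at 37 °C in tryptone soya broth (~10^9 cells/mL), then diluted in sterile saline to about 1.0 × 10^5 per well. Broth serial microdilution with compounds predissolved in DMSO, at final […]; DMSO ≤1%. Incubated 36 h at 37 °C. MIC = lowest concentration with no visible growth under binocular microscope. Inocula checked on TSA. Controls: DMSO, streptomycin.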
On the technique in general: In broth dilution the organism is exposed to a series of concentrations in liquid medium.

For experiment [2], the system named is Pseudomonas aeruginosa. Kind of experiment: Antimicrobial activity against Pseudomonas aeruginosa ATCC 27853 after 36 hrs under aerobic condition by microdilution method. The format is functional, organism-based. In short, it runs like this:
as §1

Experiment [3] has as its system Helicobacter pylori. Kind of experiment: Antimicrobial activity against Helicobacter pylori isolates after 3 days under microaerobic condition by microdilution method.
The test system of experiment [4] is Micrococcus flavus. As to the kind of experiment: Antimicrobial activity against Micrococcus flavus ATCC 10240 after 36 hrs under aerobic condition by microdilution method. The format is functional. The following applies: ATCC 10240, 36 h. In outline:
as §1

Experiment [5] deals with Bacillus cereus. Kind of experiment: Antimicrobial activity against Bacillus cereus isolate after 36 hrs under aerobic condition by microdilution method. The format is functional. In outline: as §1
For experiment [6], the system named is Escherichia coli. As to the kind of experiment: Antimicrobial activity against Escherichia coli ATCC 35218 after 36 hrs under aerobic condition by microdilution method. The format is functional. As to conditions: ATCC 35218, 36 h. In short, it runs like this:
as §1

Experiment [7] concerns Staphylococcus aureus. Kind of experiment: Antimicrobial activity against Staphylococcus aureus ATCC 6538 after 36 hrs under aerobic condition by microdilution method. The format is functional. As to conditions: ATCC 6538, 36 h. In short, it runs like this:
as §1

Experiment [8] concerns Helicobacter pylori. Kind of experiment: Antimicrobial activity against Helicobacter pylori isolates after 36 hrs under […] condition by microdilution method. The format is functional.

`COc1ccc(-c2oc3cc(O)c(OC)c(O)c3c(=O)c2OC)cc1O`: the result in experiment [1] and in experiment [2] was inactive.

The term MIC denotes the least concentration at which growth counts as inhibited. On to `COc1ccc(-c2oc3cc(O)cc(O)c3c(=O)c2O)cc1` [KAEMPFERIDE], for which the MIC in experiment [3] was found to be 6.25 µg/mL (≈ 20.8 µM); in experiment [4], 50 µg/mL (≈ 167 µM); in experiment [5], 25 µg/mL (≈ 83.3 µM). The result in experiment [1] and in experiment [2] was inactive.

In the case of `COc1c(-c2ccc(O)c(O)c2)oc2cc(O)cc(O)c2c1=O` [3-O-METHYLQUERCETIN], the results for the MIC in experiment [3] and in experiment [6] were 12.5 µg/mL (≈ 39.5 µM) and 50 µg/mL (≈ 158 µM), respectively. In addition, the result in experiment [1] and in experiment [2] was inactive.

Consider `O=c1c(O[C@@H]2O[C@H](CO)[C@@H](O)[C@H](O)[C@H]2O)c(-c2ccc(O)c(O)c2)oc2cc(O)cc(O)c12` [ISOQUERCETIN], for which the MIC in experiment [3] is 25 µg/mL (≈ 53.8 µM). Besides, the result in experiment [1] and in experiment [2] was inactive.

Regarding `C=C1C(=O)O[C@H]2/C=C(\C)[C@@H](O)CC/C(C)=C/[C@@H](O)[C@H]12` [TATRIDIN A], the MIC stood at 12.5 µg/mL (≈ 47.3 µM) in experiment [3], 50 µg/mL (≈ 189 µM) in experiment [7] and 50 µg/mL (≈ 189 µM) in experiment [5]. Also, the outcome in experiment [1] and in experiment [2] was inactive.

With `O=C1C[C@@H](c2ccc(O)c(O)c2)Oc2cc(O)cc(O)c21` [ERIODICTYOL], in experiment [3], the MIC was found to be 50 µg/mL (≈ 173 µM). The result in experiment [1] and in experiment [2] was inactive.

On to `COc1cc(-c2oc3cc(O)cc(O)c3c(=O)c2O)ccc1O`, for which the result in experiment [1], in experiment [8] and in experiment [2] was inactive.

Turning to `C=C1C(=O)O[C@H]2C[C@@]3(C)[C@H](O)CC=C(C)[C@@H]3[C@@H](O)[C@H]12`, the MIC in experiment [3] is 12.5 µg/mL (≈ 47.3 µM); in experiment [7], 50 µg/mL (≈ 189 µM); in experiment [5] it was 25 µg/mL (≈ 94.6 µM). Besides, the outcome in experiment [1] and in experiment [2] was inactive.

In the case of `C=C1C(=O)O[C@H]2C[C@@]3(C)[C@H](O)CCC(=C)[C@@H]3[C@@H](O)[C@H]12`, the MIC in experiment [3], in experiment [7], in experiment [6], in experiment [4] and in experiment [5] was 50 µg/mL (≈ 189 µM) each time. Also, the result in experiment [1] and in experiment [2] was inactive.

Turning to `O=c1cc(-c2ccc(O)cc2)oc2cc(O)cc(O)c12`, the outcome in experiment [3], in experiment [1] and in experiment [2] was inactive.

For `C=C1C(=O)O[C@H]2CC(=C)[C@@H](O)CC/C(C)=C/[C@@H](O)[C@H]12` [TATRIDIN B], the MIC in experiment [3], in experiment [7], in experiment [6], in experiment [4] and in experiment [5] was 50 µg/mL (≈ 189 µM) in each case. Also, the outcome in experiment [1] and in experiment [2] was inactive.

For `O=c1c(O)c(-c2ccc(O)c(O)c2)oc2cc(O)cc(O)c12` [QUERCETIN], the MIC in experiment [3] and in experiment [5] was 50 µg/mL (≈ 165 µM) each time. Moreover, the result in experiment [1] and in experiment [2] was inactive.

Regarding `CN[C@@H]1[C@H](O[C@H]2[C@H](O[C@H]3[C@H](O)[C@@H](O)[C@H](N=C(N)N)[C@@H](O)[C@@H]3N=C(N)N)O[C@@H](C)[C@]2(O)C=O)O[C@@H](CO)[C@H](O)[C@H]1O` [STREPTOMYCIN], the MIC in experiment [1] was 400 µg/mL (≈ 688 µM); in experiment [7] it was 100 µg/mL (≈ 172 µM); in experiment [6] it was 200 µg/mL (≈ 344 µM); in experiment [4], 100 µg/mL (≈ 172 µM); in experiment [5] it was 100 µg/mL (≈ 172 µM).

`O=C1c2c(O)cc(O)cc2O[C@H](c2ccc(O)c(O)c2)[C@H]1O` [(+)-TAXIFOLIN] yielded an MIC in experiment [3] of 25 µg/mL (≈ 82.2 µM). Further, the outcome in experiment [1] and in experiment [2] was inactive.

Turning to `C=C1C(=O)O[C@H]2C[C@@]3(C)[C@H](C(C)=CC[C@@H]3O)[C@@H](O)[C@H]12` [ALTISSIN], the minimal inhibitory concentration (MIC) in experiment [3] was 50 µg/mL (≈ 189 µM); in experiment [7], 50 µg/mL (≈ 189 µM); in experiment [5], 12.5 µg/mL (≈ 47.3 µM). Further, the outcome in experiment [1] and in experiment [2] was inactive.

On to `O=C(/C=C/c1ccc(O)c(O)c1)O[C@@H]1C[C@](O)(C(=O)O)C[C@@H](O)[C@H]1O` [CHLOROGENIC ACID], for which the minimal inhibitory concentration (MIC) in experiment [3] came out at 6.25 µg/mL (≈ 17.6 µM). The result in experiment [1] and in experiment [2] was inactive.

Take `COc1cc(O)c2c(=O)c(O)c(-c3ccc(O)c(O)c3)oc2c1` [RHAMNETIN]: the MIC in experiment [3] was determined as 50 µg/mL (≈ 158 µM). Further, the outcome in experiment [1] and in experiment [2] was inactive.
